# Experimental data as given in ChEMBL document CHEMBL1759892 (Bioorg Med Chem Lett, 2011).
# Columns and labels:
# Cytochrome P450 2D6 = Cytochrome P450 2D6 (Homo sapiens, UniProt P10635); test: Inhibition of CYP2D6; assay type: ADME
# Cytochrome P450 2C9 = Cytochrome P450 2C9 (Homo sapiens, UniProt P11712); test: Inhibition of CYP2C9; assay type: ADME
# Salmonella typhimurium = test: Genotoxicity in Salmonella Typhimurium by Ames test in presence of S9 fraction; assay type: toxicity, organism-based; details: salmonella enterica subsp. enterica serovar typhimurium
# Cytochrome P450 2C19 = Cytochrome P450 2C19 (Homo sapiens, UniProt P33261); test: Inhibition of CYP2C19; assay type: ADME
# [1] = target: Voltage-gated inwardly rectifying potassium channel KCNH2 (Homo sapiens, UniProt Q12809); test: Inhibition of human ERG
# Cytochrome P450 3A4 = Cytochrome P450 3A4 (Homo sapiens, UniProt P08684); test: Inhibition of CYP3A4; assay type: ADME
# Adenosine receptor A2b [2] = target: T1, Adenosine receptor A2b (Homo sapiens, UniProt P29275); test: Inhibition of human adenosine A2B receptor expressed in CHO cells assessed as decrease in cellular cAMP level after 20 to 25 mins; assay type: functional, cell-based
# T1 sequence (P29275 whole entry): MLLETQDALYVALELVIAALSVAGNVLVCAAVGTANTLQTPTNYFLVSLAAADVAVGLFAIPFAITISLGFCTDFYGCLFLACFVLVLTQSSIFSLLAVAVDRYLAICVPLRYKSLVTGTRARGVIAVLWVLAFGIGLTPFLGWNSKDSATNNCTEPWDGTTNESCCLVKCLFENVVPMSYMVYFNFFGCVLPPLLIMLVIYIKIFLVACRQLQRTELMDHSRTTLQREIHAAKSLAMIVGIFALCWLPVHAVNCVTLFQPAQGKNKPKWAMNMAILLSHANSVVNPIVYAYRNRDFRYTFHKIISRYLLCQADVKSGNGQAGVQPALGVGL
# Adenosine receptor A1 = target: T2, Adenosine receptor A1 (Homo sapiens, UniProt P30542); test: Displacement of [3H]-DPCPX from human adenosine A1 receptor after 1 hr
# T2 sequence (P30542 whole entry): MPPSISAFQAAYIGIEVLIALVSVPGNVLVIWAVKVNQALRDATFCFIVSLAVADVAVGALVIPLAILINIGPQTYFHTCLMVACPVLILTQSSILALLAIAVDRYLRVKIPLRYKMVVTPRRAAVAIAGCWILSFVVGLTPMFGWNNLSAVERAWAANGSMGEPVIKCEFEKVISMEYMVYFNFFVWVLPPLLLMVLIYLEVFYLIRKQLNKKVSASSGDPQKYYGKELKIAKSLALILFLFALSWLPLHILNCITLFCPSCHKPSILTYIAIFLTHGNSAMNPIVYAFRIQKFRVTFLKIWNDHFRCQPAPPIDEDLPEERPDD
# Outline: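 Human A1 receptor membranes, diluted in HEPES 50 mM, NaCl 100 mM, MgCl2 1 mM, were incubated with [3H]-DPCPX (4.8 nM final) and test compound for 1 h at room temperature with orbital shaking. Reactions were filtered on polyethyleneimine-treated filter plates, air dried and counted by scintillation. Values given as Ki.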
# Adenosine receptor A2a = Adenosine receptor A2a (Homo sapiens, UniProt P29274); test: Displacement of [3H]ZM241385 from human adenosine A2A receptor after 1 hr
# Adenosine receptor A2b [3] = target: T1, Adenosine receptor A2b; test: Displacement of [3H]ZM241385 from human adenosine A2B receptor expressed in CHO cells after 1 hr; assay type: cell-based
# Outline: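 Whole CHO cells expressing human A2B were harvested mechanically at 80% confluence, frozen in aliquots and resuspended in assay buffer on the day of assay. Cells were incubated with [3H]-ZM241385 (30 nM final) and test compound for 1 h at room temperature with orbital shaking. Reactions were filtered on polyethyleneimine-treated plates and counted by scintillation. Values given as Ki.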
# Chain of Adenosine receptor A2a (P29274 whole entry): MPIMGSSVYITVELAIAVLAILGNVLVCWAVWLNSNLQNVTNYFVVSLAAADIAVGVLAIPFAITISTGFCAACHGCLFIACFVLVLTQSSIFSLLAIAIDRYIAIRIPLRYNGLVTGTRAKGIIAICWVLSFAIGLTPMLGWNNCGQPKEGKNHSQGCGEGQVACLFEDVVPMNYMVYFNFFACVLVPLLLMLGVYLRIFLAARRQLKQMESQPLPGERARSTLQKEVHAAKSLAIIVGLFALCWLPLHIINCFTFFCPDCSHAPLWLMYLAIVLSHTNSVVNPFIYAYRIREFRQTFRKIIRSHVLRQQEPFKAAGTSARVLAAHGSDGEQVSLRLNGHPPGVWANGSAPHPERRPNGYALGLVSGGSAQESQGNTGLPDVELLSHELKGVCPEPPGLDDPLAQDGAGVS
# Chain of Cytochrome P450 2C9 (P11712 whole entry): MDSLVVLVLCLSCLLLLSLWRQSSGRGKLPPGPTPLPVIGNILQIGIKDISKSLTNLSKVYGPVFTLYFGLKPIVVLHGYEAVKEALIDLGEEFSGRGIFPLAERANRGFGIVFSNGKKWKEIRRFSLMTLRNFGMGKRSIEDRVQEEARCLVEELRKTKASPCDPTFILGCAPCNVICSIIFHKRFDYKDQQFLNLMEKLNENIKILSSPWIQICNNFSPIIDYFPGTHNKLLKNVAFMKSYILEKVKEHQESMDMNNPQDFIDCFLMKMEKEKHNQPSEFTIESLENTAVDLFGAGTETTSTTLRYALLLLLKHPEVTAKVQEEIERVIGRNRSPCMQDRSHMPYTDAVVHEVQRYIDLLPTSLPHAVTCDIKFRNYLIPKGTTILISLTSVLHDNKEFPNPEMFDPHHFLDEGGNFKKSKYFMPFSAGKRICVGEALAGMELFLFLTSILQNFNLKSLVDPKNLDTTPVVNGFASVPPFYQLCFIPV
# Chain of Cytochrome P450 3A4 (P08684 whole entry): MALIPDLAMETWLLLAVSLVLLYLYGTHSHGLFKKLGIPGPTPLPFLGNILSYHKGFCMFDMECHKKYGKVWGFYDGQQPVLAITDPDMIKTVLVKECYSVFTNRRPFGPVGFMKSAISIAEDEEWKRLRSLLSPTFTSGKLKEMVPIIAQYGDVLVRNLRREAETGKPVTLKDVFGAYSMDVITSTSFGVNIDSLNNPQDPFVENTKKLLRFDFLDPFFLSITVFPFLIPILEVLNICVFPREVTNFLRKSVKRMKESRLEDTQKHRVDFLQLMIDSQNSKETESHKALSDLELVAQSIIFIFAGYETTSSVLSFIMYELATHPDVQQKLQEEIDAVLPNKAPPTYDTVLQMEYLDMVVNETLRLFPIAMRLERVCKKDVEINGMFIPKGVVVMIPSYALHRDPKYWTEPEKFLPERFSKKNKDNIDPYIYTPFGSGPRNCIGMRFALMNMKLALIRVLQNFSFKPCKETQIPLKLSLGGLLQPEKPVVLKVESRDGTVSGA
# Chain of Cytochrome P450 2C19 (P33261 whole entry): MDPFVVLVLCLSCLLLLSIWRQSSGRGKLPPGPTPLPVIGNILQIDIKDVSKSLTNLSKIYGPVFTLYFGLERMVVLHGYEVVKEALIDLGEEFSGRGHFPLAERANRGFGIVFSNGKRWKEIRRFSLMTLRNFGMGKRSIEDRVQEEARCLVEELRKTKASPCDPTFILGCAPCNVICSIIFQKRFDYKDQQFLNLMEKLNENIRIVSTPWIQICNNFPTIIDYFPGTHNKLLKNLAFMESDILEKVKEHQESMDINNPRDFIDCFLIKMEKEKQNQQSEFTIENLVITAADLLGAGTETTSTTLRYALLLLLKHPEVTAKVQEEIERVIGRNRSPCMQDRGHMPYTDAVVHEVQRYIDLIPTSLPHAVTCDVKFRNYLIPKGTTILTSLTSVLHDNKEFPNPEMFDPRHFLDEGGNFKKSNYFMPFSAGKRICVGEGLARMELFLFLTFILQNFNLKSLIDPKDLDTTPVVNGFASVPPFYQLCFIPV
# Chain of Voltage-gated inwardly rectifying potassium channel KCNH2 (Q12809 whole entry): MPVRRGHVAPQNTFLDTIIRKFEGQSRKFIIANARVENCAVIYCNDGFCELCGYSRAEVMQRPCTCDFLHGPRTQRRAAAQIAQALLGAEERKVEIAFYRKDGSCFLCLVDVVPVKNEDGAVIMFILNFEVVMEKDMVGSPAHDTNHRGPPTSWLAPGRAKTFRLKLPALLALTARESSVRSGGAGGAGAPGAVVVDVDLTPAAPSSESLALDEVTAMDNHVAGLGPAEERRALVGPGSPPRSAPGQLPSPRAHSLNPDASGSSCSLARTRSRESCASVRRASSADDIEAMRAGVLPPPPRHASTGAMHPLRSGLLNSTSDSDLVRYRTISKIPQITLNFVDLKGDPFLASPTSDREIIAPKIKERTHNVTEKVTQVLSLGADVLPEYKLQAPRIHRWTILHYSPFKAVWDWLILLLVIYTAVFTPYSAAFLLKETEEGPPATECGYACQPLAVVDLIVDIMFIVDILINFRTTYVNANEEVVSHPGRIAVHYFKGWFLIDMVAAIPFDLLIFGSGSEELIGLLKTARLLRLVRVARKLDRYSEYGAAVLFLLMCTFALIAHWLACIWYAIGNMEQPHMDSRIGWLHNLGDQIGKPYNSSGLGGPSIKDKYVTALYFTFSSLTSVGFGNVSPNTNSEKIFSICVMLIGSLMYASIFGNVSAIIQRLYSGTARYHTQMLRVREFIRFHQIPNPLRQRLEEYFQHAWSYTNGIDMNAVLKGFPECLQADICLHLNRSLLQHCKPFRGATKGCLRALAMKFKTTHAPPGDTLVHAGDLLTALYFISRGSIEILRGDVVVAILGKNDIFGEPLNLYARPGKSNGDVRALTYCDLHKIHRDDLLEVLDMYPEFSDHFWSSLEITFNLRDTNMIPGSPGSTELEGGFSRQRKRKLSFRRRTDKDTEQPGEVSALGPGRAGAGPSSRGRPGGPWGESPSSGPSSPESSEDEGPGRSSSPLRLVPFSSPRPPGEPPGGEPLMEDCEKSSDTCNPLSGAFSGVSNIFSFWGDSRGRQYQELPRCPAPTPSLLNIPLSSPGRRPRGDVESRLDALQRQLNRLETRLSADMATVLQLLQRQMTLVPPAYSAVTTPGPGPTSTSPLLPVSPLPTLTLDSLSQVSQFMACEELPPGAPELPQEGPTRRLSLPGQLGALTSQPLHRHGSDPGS
# Chain of Cytochrome P450 2D6 (P10635 whole entry): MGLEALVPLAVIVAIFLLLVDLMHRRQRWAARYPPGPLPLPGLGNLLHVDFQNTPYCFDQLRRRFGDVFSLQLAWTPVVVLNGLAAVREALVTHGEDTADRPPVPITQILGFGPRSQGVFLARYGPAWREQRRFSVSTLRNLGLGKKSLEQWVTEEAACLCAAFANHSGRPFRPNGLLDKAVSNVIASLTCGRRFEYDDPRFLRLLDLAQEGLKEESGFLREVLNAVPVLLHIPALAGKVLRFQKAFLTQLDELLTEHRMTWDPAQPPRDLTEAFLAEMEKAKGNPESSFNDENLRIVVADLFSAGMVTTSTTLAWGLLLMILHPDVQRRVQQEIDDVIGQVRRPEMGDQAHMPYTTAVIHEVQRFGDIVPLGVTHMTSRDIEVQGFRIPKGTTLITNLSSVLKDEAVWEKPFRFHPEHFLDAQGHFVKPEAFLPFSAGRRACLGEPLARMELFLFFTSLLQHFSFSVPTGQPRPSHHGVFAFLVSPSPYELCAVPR
Compound,IC50 (Adenosine receptor A2b [2]) [nM],Ki (Adenosine receptor A1) [nM],Ki (Adenosine receptor A2a) [nM],other results
CCN(C(C)=O)c1ccc(OC)c2nc(NC(=O)c3ccnn3C)sc12,–,–,–,IC50 (Cytochrome P450 2D6): > 50000 nM; IC50 (Cytochrome P450 2C9): > 50000 nM; Activity (Salmonella typhimurium): Non-toxic; IC50 (Cytochrome P450 2C19): > 50000 nM; IC50 [1]: > 100000 nM; IC50 (Cytochrome P450 3A4): > 50000 nM
CCN(C(C)=O)c1ccc(OC)c2nc(NC(=O)[C@H]3CC[C@@H](NS(=O)(=O)c4cccc(C(F)(F)F)c4)CC3)sc12,16,46,110,–
CCN(C(C)=O)c1ccc(OC)c2nc(NC(=O)[C@@H]3CCN(S(=O)(=O)c4cccc(C(F)(F)F)c4)C3)sc12,42,220,600,–
CCN(C(C)=O)c1ccc(OC)c2nc(NC(=O)[C@@H]3CC[C@H](NC(=O)c4cccc(C(F)(F)F)c4)C3)sc12,8,61,81,–
CCN(C(C)=O)c1ccc(OC)c2nc(NC(=O)[C@@H]3CC[C@@H](NC(=O)c4cccc(C(F)(F)F)c4)C3)sc12,8,31,31,–
CCN(C(C)=O)c1ccc(OC)c2nc(NC(=O)[C@@H]3CCN(Cc4cccc(C(F)(F)F)c4)C3)sc12,72,–,–,–
CCN(C(C)=O)c1ccc(OC)c2nc(NC(=O)[C@H]3CC[C@H](NC(=O)c4cccc(C(F)(F)F)c4)CC3)sc12,28,7,470,–
CCN(C(C)=O)c1ccc(OC)c2nc(NC(=O)[C@H]3CC[C@@H](NC(=O)c4cccc(C(F)(F)F)c4)CC3)sc12,26,20,52,–
CCN(C(C)=O)c1ccc(OC)c2nc(NC(=O)[C@@H]3CC[C@H](NCc4cccc(C(F)(F)F)c4)C3)sc12 (relative stereo),19,220,180,–

# More lines, main results first:
IC50 (Adenosine receptor A2b [2]) [nM],Ki (Adenosine receptor A1) [nM],Ki (Adenosine receptor A2a) [nM],Compound,other results
14,100,2040,CCN(C(C)=O)c1ccc(OC)c2nc(NC(=O)[C@@H]3CCN(C(=O)c4cccc(C(F)(F)F)c4)C3)sc12,Ki (Adenosine receptor A2b [3]): 18 nM
41,120,710,CCN(C(C)=O)c1ccc(OC)c2nc(NC(=O)[C@H]3CCN(C(=O)c4cccc(C(F)(F)F)c4)C3)sc12,–
17,2,230,CCN(C(C)=O)c1ccc(OC)c2nc(NC(=O)C3CCN(C(=O)c4cccc(C(F)(F)F)c4)CC3)sc12,–
49,78,1040,CCN(C(C)=O)c1ccc(OC)c2nc(NC(=O)C3CCN(S(=O)(=O)c4cccc(C(F)(F)F)c4)CC3)sc12,–
44,10,1000,CCN(C(C)=O)c1ccc(OC)c2nc(NC(=O)C3CCN(Cc4cccc(C(F)(F)F)c4)CC3)sc12,–
8,19,210,CCN(C(C)=O)c1ccc(OC)c2nc(NC(=O)N3CCC(O)(c4cccc(C(F)(F)F)c4)CC3)sc12,Ki (Adenosine receptor A2b [3]): 5 nM
18,5,240,CCN(C(C)=O)c1ccc(OC)c2nc(NC(=O)N3CCC(c4cccc(C(F)(F)F)c4)CC3)sc12,–
20,690,530,CCN(C(C)=O)c1ccc(OC)c2nc(NC(=O)N3CCC(S(=O)(=O)c4cccc(C(F)(F)F)c4)CC3)sc12,–
